Laboratory results reported in ChEMBL document CHEMBL3739324, “Characterization and Biological Evaluation of Diterpenoids from Casearia graveolens” (J Nat Prod, 2015).
Calls of active or inactive are those of the source. The calls are words filed in the database; no cut-off is given here.

Assays:
PC-12 [1] = experiment: Induction of neurite outgrowth in rat PC12 cells incubated for 96 hrs by phase contrast microscopy; type: functional, cell-based
In short: (§1)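 PC12 cells grown at 37 °C in DMEM with 5% FBS, 5% horse serum, penicillin/streptomycin, 5% CO2. Dissociated with 1 mM EGTA in PBS for 15 min, seeded at 3 × 10^4 cells/well on poly-L-lysine. After 24 h, switched to medium with 1% FBS, 1% HS, graded compound levels, with or without NGF (20 ng/mL; 100 ng/mL positive control), for 96 h.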

PC-12 [2] = experiment: Stimulation of NGF-mediated neurite outgrowth in rat PC12 cells incubated for 96 hrs by phase contrast microscopy; type: functional, cell-based; conditions: for EC50: PC-12, 96 h; in short: as §1

Row | SMILES | Activity (PC-12 [1]) | EC50 (PC-12 [2]) | Activity (PC-12 [2])
1 | C=CC(=C)CC[C@]1(C)[C@H](C)C[C@H](OC)[C@@]23C(=C[C@H](OC(=O)CCC)C[C@@H]12)[C@@H](OC(C)=O)O[C@H]3OC(C)=O | inactive | 28.7 µM | –
2 | C=CC(=C)CC[C@]1(C)[C@H](C)CC[C@@]23C(=C[C@H](OC(=O)CCC)C[C@@H]12)[C@@H](OC(=O)CCC)O[C@H]3OC(C)=O | – | – | inactive
3 | C=CC(=C)CC[C@]1(C)[C@H](C)CC[C@@]23C(=C[C@H](OC(=O)CCC)C[C@@H]12)[C@@H](OC(C)=O)O[C@H]3OC(C)=O | – | – | inactive
4 | C=CC(=C)CC[C@]1(C)[C@H](C)CC[C@@]23C(=C[C@H](O)C[C@@H]12)[C@@H](OC)O[C@H]3OC(C)=O | – | – | inactive
5 | C=CC(=C)CC[C@]1(C)[C@H](C)CC[C@@]23C(=C[C@H](O)C[C@@H]12)[C@@H](OC(=O)CCC)O[C@H]3OC(C)=O | – | – | inactive
6 | C=CC(=C)CC[C@]1(C)[C@H](C)C[C@H](OC)[C@@]23C(=C[C@H](OC(=O)CC)C[C@@H]12)[C@@H](OC(=O)CCC)O[C@H]3OC(C)=O | inactive | > 45 µM | –
7 | C=CC(=C)CC[C@]1(C)[C@H](C)C[C@H](OC)[C@@]23C(=C[C@H](OC(=O)CCC)C[C@@H]12)[C@@H](OC)O[C@H]3OC(C)=O | inactive | 20.6 µM | –
8 | C=CC(=C)CC[C@]1(C)[C@H](C)CC[C@@]23[C@H](OC(C)=O)O[C@H](OC(=O)CCC)[C@@H]2CC(=O)C[C@@H]13 | – | – | inactive
9 | C=CC(=C)CC[C@]1(C)[C@H](C)C[C@H](OC)[C@@]23C(=C[C@H](OC(=O)CC)C[C@@H]12)[C@@H](OC)O[C@H]3OC(C)=O | inactive | 4.4 µM | –
10 | C=CC(=C)CC[C@]1(C)[C@H](C)C[C@H](OC)[C@@]23C(=C[C@H](O)C[C@@H]12)[C@@H](OC)O[C@H]3OC | inactive | 3.3 µM | –
